Reference: ChEMBL document CHEMBL5108077, “Discovery of N-β-l-Fucosyl Amides as High-Affinity Ligands for the Pseudomonas aeruginosa Lectin LecB” (J Med Chem, 2022)

Experiments:
Pseudomonas aeruginosa [1] = assay: Binding affinity to Pseudomonas aeruginosa PA-IIL assessed as change in enthalpy by isothermal titration calorimetry
Outline: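 Recombinant PAO1 LecB expressed in E. coli BL21(DE3), in TBS/Ca²⁺ pH 7.4. Ligand (500–1500 μM) titrated into 100 μM LecB at 25 °C with stirring: 19–39 injections, 240 s apart. First injection discarded. One-site binding model fit. Means from three independent titrations.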

Pseudomonas aeruginosa [2] = assay: Binding affinity to Pseudomonas aeruginosa PA-IIL assessed as change in entropy by isothermal titration calorimetry

SMILES: C[C@@H]1O[C@H](O)[C@@H](O)[C@H](O)[C@@H]1O
- deltaH (Pseudomonas aeruginosa [1]): -31.2 kJ/mol
- TdeltaS (Pseudomonas aeruginosa [2]): 0.3 kJ/mol
